Data published in ChEMBL document CHEMBL3877315, “Synthesis, biological evaluation and molecular docking analysis of 2-phenyl-benzofuran-3-carboxamide derivatives as potential inhibitors of Staphylococcus aureus Sortase A” (Bioorg Med Chem, 2017).

Experiment: Inhibition of Staphylococcus aureus Sortase A delta 59 mutant using Abz-LPATG-Dnp as substrate preincubated for 1 hr followed by substrate addition measured after 30 mins by HPLC method
How it was run: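 His6-tagged SrtA59 expressed from pET28 in E. coli, IPTG-induced, Ni-NTA purified. Enzyme 5 µM was pre-incubated with inhibitor in DMSO (final 12.5~200 µM) for 1 h at 37 °C in 50 mM Tris-HCl pH 7.5, 150 mM NaCl, 5 mM CaCl₂, 0.05% Tween 20. Abz-LPATG-Dnp added at 10 µM final; stopped with HCl. G-Dnp peak area read at 355 nm by reverse-phase HPLC and compared with no-inhibitor control. IC50 taken at 50% decrease; three repeats.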

Row | Compound | IC50 [µM]
1 | CC(C)CNC(=O)c1c(-c2ccc(COC(=O)c3ccc([N+](=O)[O-])c(O)c3)cc2)oc2ccccc12 | 60.6
2 | COc1cc(OC)cc(C(=O)OCc2ccc(-c3oc4ccccc4c3C(=O)NCC(C)C)cc2)c1 | 62
3 | CC(C)CNC(=O)c1c(-c2ccc(COC(=O)/C=C/c3ccc(O)cc3)cc2)oc2ccccc12 | 158
4 | CC(C)CNC(=O)c1c(-c2ccc(COC(=O)c3cccc(O)c3)cc2)oc2ccccc12 | 50.6
5 | CC(C)CNC(=O)c1c(-c2ccc(COC(=O)c3ccc(F)cc3)cc2)oc2ccccc12 | > 200
6 | CC(C)CNC(=O)c1c(-c2ccc(COc3ccc(Cl)cc3)cc2)oc2ccccc12 | > 200
7 | CC(C)CNC(=O)c1c(-c2ccc(COC(=O)c3ccc(N)cc3)cc2)oc2ccccc12 | 52.3
8 | CC(C)CNC(=O)c1c(-c2ccc(COC(=O)c3ccc(O)cc3O)cc2)oc2ccccc12 | 57
9 | CC(C)CNC(=O)c1c(-c2ccc(COC(=O)Cc3ccc(O)c(O)c3)cc2)oc2ccccc12 | 30.8
10 | CC(C)CNC(=O)c1c(-c2ccc(COC(=O)Cc3ccc([N+](=O)[O-])cc3)cc2)oc2ccccc12 | > 200
11 | CC(C)CNC(=O)c1c(-c2ccc(COc3cccc(C=O)c3)cc2)oc2ccccc12 | 89
12 | COc1cc(C(=O)OCc2ccc(-c3oc4ccccc4c3C(=O)NCC(C)C)cc2)cc(OC)c1OC | 55.2
13 | CC(C)CNC(=O)c1c(-c2ccc(COC(=O)c3ccc(O)c(O)c3)cc2)oc2ccccc12 | 39.6
14 | CC(=O)c1cccc(OCc2ccc(-c3oc4ccccc4c3C(=O)NCC(C)C)cc2)c1 | 148
15 | CC(C)CNC(=O)c1c(-c2ccc(COC(=O)Cc3ccc(C(F)(F)F)cc3)cc2)oc2ccccc12 | > 200
16 | CC(C)CNC(=O)c1c(-c2ccc(COc3ccc(C#N)cc3)cc2)oc2ccccc12 | 97
17 | CC(C)CNC(=O)c1c(-c2ccc(COC(=O)c3ccc(S)cc3)cc2)oc2ccccc12 | 89.1
18 | CCCCNC(=O)c1c(-c2ccc(COC(=O)c3ccc(O)cc3)cc2)oc2ccccc12 | 186
19 | CC(C)CNC(=O)c1c(-c2ccc(COc3ccc(CO)cc3)cc2)oc2ccccc12 | 121

Row | Compound | IC50 [µM]
20 | CC(C)CNC(=O)c1c(-c2ccc(COC(=O)c3ccccc3[N+](=O)[O-])cc2)oc2ccccc12 | > 200
21 | CCCCNC(=O)c1c(-c2ccc(COc3ccc(C(=O)OC)cc3)cc2)oc2ccccc12 | > 200
22 | CC(C)CNC(=O)c1c(-c2ccc(COC(=O)Cc3ccc(O)cc3)cc2)oc2ccccc12 | 84
23 | CC(C)CNC(=O)c1c(-c2ccc(COC(=O)c3ccccc3O)cc2)oc2ccccc12 | 76.4
24 | CC(C)CNC(=O)c1c(-c2ccc(COC(=O)c3ccc(N(C)C)cc3)cc2)oc2ccccc12 | > 200
25 | Cc1ccc(OCc2ccc(-c3oc4ccccc4c3C(=O)NCC(C)C)cc2)cc1 | > 200
26 | CC(C)CNC(=O)c1c(-c2ccc(COc3ccc(S(C)(=O)=O)cc3)cc2)oc2ccccc12 | 132
27 | CC(C)CNC(=O)c1c(-c2ccc(COC(=O)Cc3ccccc3O)cc2)oc2ccccc12 | 89
28 | CC(C)CNC(=O)c1c(-c2ccc(COC(=O)c3ccc(O)cc3)cc2)oc2ccccc12 | 43
29 | CCCCNC(=O)c1c(-c2ccc(COC(=O)c3ccc(O)c(O)c3)cc2)oc2ccccc12 | 66
30 | CC(=O)Nc1ccc(OCc2ccc(-c3oc4ccccc4c3C(=O)NCC(C)C)cc2)cc1 | 171
31 | CC(C)CNC(=O)c1c(-c2ccc(COC(=O)c3ccccc3)cc2)oc2ccccc12 | 158
32 | CC(C)CNC(=O)c1c(-c2ccc(COC(=O)Cc3cccc(C(F)(F)F)c3)cc2)oc2ccccc12 | > 200
33 | CC(=O)Nc1cccc(OCc2ccc(-c3oc4ccccc4c3C(=O)NCC(C)C)cc2)c1 | 148
34 | CCCCNC(=O)c1c(-c2ccc(COc3ccc(S(C)(=O)=O)cc3)cc2)oc2ccccc12 | > 200
35 | CC(C)CNC(=O)c1c(-c2ccc(COc3cccc(O)c3)cc2)oc2ccccc12 | 86.4
36 | CC(C)CNC(=O)c1c(-c2ccc(COC(=O)Cc3cccc(O)c3)cc2)oc2ccccc12 | 76.3
37 | CC(C)CNC(=O)c1c(-c2ccc(COC(=O)c3cc(O)cc(O)c3)cc2)oc2ccccc12 | 34.5
38 | Para-Hydroxymercuribenzoic acid | 130
